Values joined by “and” are separate entries in the source; they are usually repeats but may differ in a detail not shown here. Identical values can stand only once.
Key:
[1] = Pharmacokinetics after single IV bolus in healthy dogs; type: in vivo; conditions: dog
Summary of the method: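 Six healthy hound dogs, crossover design with two-week washout. Test compound was freshly made at 15 mg/ml in 2-hydroxypropyl-β-cyclodextrin/sterile water and given at 1.0 mg/kg as a 10-min IV bolus. Jugular plasma was taken at 0-720 min and 24 h and assayed by LC-ES/MS/MS (deuterated internal standard). AUC and AUMC were taken by linear trapezoid extrapolated to infinity; A and B came from a two-compartment fit by residuals; Cls = dose/AUC.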

[2] = test system: CA46 human B-cell lymphoma line; assay: Annexin V-FITC/PI apoptosis detection by flow cytometry, CA46 cells; type: cell-based
Summary of the method: (§1)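 Cells were seeded at 100,000 per well in fresh medium holding 0, 5, 10 or 20 µM test compound, alongside a vehicle control. They were exposed 24 or 48 h at 37 °C, 5% CO2. Apoptosis was read by Annexin V-FITC/PI staining and flow cytometry, in triplicate. Lines were kept as suspensions in DMEM with P/S, plus 10% FBS (17-71, GL-1) or 20% FBS (CA46). Time and concentration effects were tested by 2-way ANOVA with Tukey or Dunnett post hoc.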

caspase-3 [3] = target: T1, caspase-3 (Homo sapiens, UniProt P42574); assay: Caspase-3 colorimetric assay in cell lysate, CA46 cells; type: cell-based; conditions: 10 or 20 µM, incubation ≤ 4 hours
T1 sequence (P42574 29-277): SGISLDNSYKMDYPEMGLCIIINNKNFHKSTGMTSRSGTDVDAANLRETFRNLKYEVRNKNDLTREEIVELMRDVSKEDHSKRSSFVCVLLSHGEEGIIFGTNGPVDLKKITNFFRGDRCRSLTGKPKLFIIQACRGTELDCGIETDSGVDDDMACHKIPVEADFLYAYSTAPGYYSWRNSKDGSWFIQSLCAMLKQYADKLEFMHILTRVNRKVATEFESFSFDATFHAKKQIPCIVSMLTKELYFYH
Summary of the method: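 CA46 human B-cell lymphoma cells, grown in suspension in DMEM with 20% FBS and P/S at 37 °C, 5% CO2, were exposed to test compound at 10 or 20 µM for 0, 1, 2, 4, 24 and 48 h. Lysate from 2 million cells per time point was assayed with a colorimetric caspase-3 kit read at 405 nm, in duplicate. Activity was compared with vehicle-treated cells (hour 0) by one-way ANOVA and Dunnett's test.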

caspase-3 [4] = target: T2, caspase-3 (Canis lupus familiaris, UniProt Q8MKI5); assay: Caspase-3 colorimetric assay in cell lysate, GL-1 cells; type: cell-based, canine; conditions: 10 or 20 µM, incubation ≤ 4 hours
T2 sequence (Q8MKI5 29-277): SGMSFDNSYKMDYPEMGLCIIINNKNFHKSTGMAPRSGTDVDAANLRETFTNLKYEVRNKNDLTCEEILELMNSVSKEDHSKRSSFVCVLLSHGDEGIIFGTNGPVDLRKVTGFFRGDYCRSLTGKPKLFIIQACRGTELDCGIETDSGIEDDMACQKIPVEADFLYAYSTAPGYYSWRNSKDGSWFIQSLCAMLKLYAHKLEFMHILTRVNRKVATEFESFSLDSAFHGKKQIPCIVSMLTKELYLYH
Summary of the method: (§2)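 Lymphoma cells were exposed to 10 or 20 µM test compound for 0, 1, 2, 4, 24 and 48 h at 37 °C, 5% CO2; hour 0 served as vehicle control. Lysates from 2 million cells per time point went into a colorimetric caspase-3 assay read at 405 nm, run in duplicate. Time points were compared to control by one-way ANOVA with Dunnett's test.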

[5] = test system: 17-71 canine B-cell lymphoma line; assay: Annexin V-FITC/PI apoptosis detection by flow cytometry, 17-71 cells; type: cell-based
Summary of the method: as §1

[6] = Toxicity assessment of 48-hour IV constant rate infusion in healthy dogs; type: in vivo; conditions: dog
Summary of the method: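 Four healthy dogs from the kinetic study received IV test compound as a 10-min loading dose, then a constant-rate maintenance infusion for 48 h. […] Haematologic, non-haematologic and gastrointestinal effects were checked weekly for 4 weeks.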

[7] = Pharmacokinetics after single oral administration in healthy dogs; type: in vivo; conditions: dog; for AUC o-inf. / Cmax / F (absolute oral bioavailability) / Oral clearance / Tmax / t1/2 K10 (terminal elimination half-life): 1 mg/kg oral
Summary of the method: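 Same six dogs in crossover, two-week washout. Test compound in 2-hydroxypropyl-β-cyclodextrin/sterile water was given once at 1.0 mg/kg as a 5-min oral slurry. Plasma was sampled at 0, 15, 30, 45, 60, 120, 240, 480, 720 min and 24 h and quantified by LC-ES/MS/MS. A one-compartment absorption model gave K01 and K10, Cmax and Tmax; Clo = dose/AUC0-inf; F = AUC oral/AUC IV × dose ratio.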

[8] = test system: GL-1 canine B-cell lymphoma line; assay: Annexin V-FITC/PI apoptosis detection by flow cytometry, GL-1 cells; type: cell-based
Summary of the method: as §1

caspase-3 [9] = target: T2, caspase-3; assay: Caspase-3 colorimetric assay in cell lysate, 17-71 cells; type: cell-based, canine; conditions: 10 or 20 µM, incubation ≤ 4 hours
Summary of the method: as §2

[10] = Plasma concentration during 48-hour IV constant rate infusion in healthy dogs; type: in vivo; conditions: dog, IV CRI
[11] = 1 mg/kg IV, individual dogs A-F, 1 mg/kg

C=CCc1cccc(/C=N/NC(=O)CN2CCN(Cc3ccccc3)CC2)c1O [PAC-1]
A (Y intercept, distribution phase) ([1]; 1 mg/kg IV, Mean ± SD, n=6): 1483.8 ± 723.0 ng/mL
AUC0-inf ([1]; 1 mg/kg IV, Mean ± SD, n=6): 1740 ± 309.6 ngxhr/ml
AUMC0-inf ([1]; 1 mg/kg IV, Mean ± SD, n=6): 4805 ± 1211 ngxhrxhr/ml
B (Y intercept, elimination phase) ([1]; 1 mg/kg IV, Mean ± SD, n=6): 249.0 ± 172.9 ng/mL
Cls (total body clearance) ([1]; 1 mg/kg IV, Mean ± SD, n=6): 9.578 ± 1.26 mL/min/kg
Vdc (volume of distribution in central compartment) ([1]; 1 mg/kg IV, Mean ± SD, n=6): 0.678 ± 0.254 L/kg
Vdss (volume of distribution at steady state) ([1]; 1 mg/kg IV, Mean ± SD, n=6): 1.643 ± 0.497 L/kg
Vdβ (volume of distribution in terminal elimination phase) ([1]; 1 mg/kg IV, Mean ± SD, n=6): 2.698 ± 0.865 L/kg
t1/2 β (terminal elimination half-life) ([1]; 1 mg/kg IV, Mean ± SD, n=6): 3.12 ± 0.67 h
A (Y intercept, distribution phase) [1, 11]: 1065 ng/mL and 2598 ng/mL and 908 ng/mL and 2199 ng/mL and 1119 ng/mL and 1014 ng/mL
AUC0-inf [1, 11]: 1730 ngxhr/ml and 2339 ngxhr/ml and 1468 ngxhr/ml and 1645 ngxhr/ml and 1709 ngxhr/ml and 1549 ngxhr/ml
AUMC0-inf [1, 11]: 4751 ngxhrxhr/ml and 6167 ngxhrxhr/ml and 3693 ngxhrxhr/ml and 3802 ngxhrxhr/ml and 4247 ngxhrxhr/ml and 6174 ngxhrxhr/ml
B (Y intercept, elimination phase) [1, 11]: 288 ng/ml and 584 ng/ml and 138 ng/ml and 176 ng/ml and 154 ng/ml (2×)
Cls (total body clearance) [1, 11]: 9.63 mL/min/kg and 7.13 mL/min/kg and 10 mL/min/kg and 10.1 mL/min/kg and 9.75 mL/min/kg and 10.8 mL/min/kg
Vdc (volume of distribution in central compartment) [1, 11]: 0.739 L/kg and 0.314 L/kg and 0.957 L/kg and 0.421 L/kg and 0.786 L/kg and 0.856 L/kg
Vdss (volume of distribution at steady state) [1, 11]: 1.587 L/kg and 1.127 L/kg and 1.715 L/kg and 1.405 L/kg and 1.454 L/kg and 2.574 L/kg
Vdβ (volume of distribution in terminal elimination phase) [1, 11]: 2.260 L/kg and 1.380 L/kg and 3.145 L/kg and 2.699 L/kg and 2.736 L/kg and 3.968 L/kg
t1/2 β (terminal half-life) [1, 11]: 2.71 h and 2.24 h and 3.20 h and 3.08 h and 3.24 h and 4.26 h
average peak plasma concentration ([1]; 1.0 mg/kg bolus IV, immediately following completion of infusion): 2.8 ± 0.6 µM
fraction of apoptotic cells ([2]; 24 hour exposure): 20–35%
apoptosis ([2]; 48 hour, 10 µM): ≥ 50%
cells undergone apoptosis ([2]; 48 hours, PAC-1 ≥10 µM): greater than 50%
caspase-3 activity in cell lysate vs vehicle-treated control cells (caspase-3 [3]): failed to significantly increase
caspase-3 activity in cell lysate vs vehicle-treated control cells (caspase-3 [4]): failed to significantly increase
cells staining only for Annexin-V-FITC (early apoptosis) ([5]; 48 hour, 20 µM): approximately 70%
apoptotic cells ([5]; 48 hours, PAC-1 ≥ 10 µM): ≥ 60%
gastrointestinal toxicity ([6]; 48-hour CRI, 4 week monitoring, n=4): no clinically overt gastrointestinal toxicity
ALT ([6]; 48-hour CRI, Day 0): 46.7 ± 34.1 U/L
Calcium ([6]; 48-hour CRI, Day 0): 10.3 ± 0.1 mg/dL
Creatinine ([6]; 48-hour CRI, Day 0): 0.9 ± 0.2 mg/dL
Hematocrit ([6]; 48-hour CRI, Day 0): 53.0 ± 3.8%
Lymphocyte ([6]; 48-hour CRI, Day 0): 1.9 ± 0.3 ×10^3
Neutrophil ([6]; 48-hour CRI, Day 0): 5.4 ± 1.0 ×10^3
Phosphorous ([6]; 48-hour CRI, Day 0): 3.7 ± 0.4 mg/dL
Platelet ([6]; 48-hour CRI, Day 0): 1.9 ± 0.4 ×10^5
WBC ([6]; 48-hour CRI, Day 0): 8.2 ± 1.5 ×10^3
ALT ([6]; 48-hour CRI, Day 7): 57.0 ± 34.6 U/L
Calcium ([6]; 48-hour CRI, Day 7): 10.5 ± 0.3 mg/dL
Creatinine ([6]; 48-hour CRI, Day 7): 1.0 ± 0.3 mg/dL
Hematocrit ([6]; 48-hour CRI, Day 7): 55.4 ± 1.3%
Lymphocyte ([6]; 48-hour CRI, Day 7): 1.3 ± 0.2 ×10^3
Neutrophil ([6]; 48-hour CRI, Day 7): 5.0 ± 0.5 ×10^3
Phosphorous ([6]; 48-hour CRI, Day 7): 2.9 ± 0.9 mg/dL
Platelet ([6]; 48-hour CRI, Day 7): 1.8 ± 0.3 ×10^5
WBC ([6]; 48-hour CRI, Day 7): 7.0 ± 0.4 ×10^3
ALT ([6]; 48-hour CRI, Day 14): 56.3 ± 46.7 U/L
Calcium ([6]; 48-hour CRI, Day 14): 10.2 ± 0.4 mg/dL
Creatinine ([6]; 48-hour CRI, Day 14): 0.9 ± 0.1 mg/dL
Hematocrit ([6]; 48-hour CRI, Day 14): 49.3 ± 6.0%
Lymphocyte ([6]; 48-hour CRI, Day 14): 1.9 ± 0.7 ×10^3
Neutrophil ([6]; 48-hour CRI, Day 14): 4.3 ± 0.9 ×10^3
Phosphorous ([6]; 48-hour CRI, Day 14): 3.6 ± 0.3 mg/dL
Platelet ([6]; 48-hour CRI, Day 14): 2.0 ± 0.4 ×10^5
WBC ([6]; 48-hour CRI, Day 14): 7.0 ± 0.4 ×10^3
ALT ([6]; 48-hour CRI, Day 21): 49.7 ± 29.0 U/L
Calcium ([6]; 48-hour CRI, Day 21): 10.4 ± 0.4 mg/dL
Creatinine ([6]; 48-hour CRI, Day 21): 1.0 ± 0.2 mg/dL
Hematocrit ([6]; 48-hour CRI, Day 21): 50.6 ± 3.4%
Lymphocyte ([6]; 48-hour CRI, Day 21): 1.5 ± 0.2 ×10^3
Neutrophil ([6]; 48-hour CRI, Day 21): 5.9 ± 0.3 ×10^3
Phosphorous ([6]; 48-hour CRI, Day 21): 3.4 ± 0.4 mg/dL
Platelet ([6]; 48-hour CRI, Day 21): 2.2 ± 0.8 ×10^5
WBC ([6]; 48-hour CRI, Day 21): 8.4 ± 0.6 ×10^3
tolerability of CRI giving ≥ 10 µM for ≥ 24 hours ([6]; IV CRI, n=4): well-tolerated by all dogs
time of average peak plasma concentration following ingestion ([7]; 1.0 mg/kg oral): 45 min
AUC o-inf. ([7]; Mean ± SD, n=6): 310.5 ± 158.5 ng/mL/h
Cmax ([7]; Mean ± SD, n=6): 77.0 ± 37.5 ng/mL
F (absolute oral bioavailability) ([7]; Mean ± SD, n=6): 17.8 ± 9.5%
Oral clearance ([7]; Mean ± SD, n=6): 136 ± 79.6 L/h
Tmax ([7]; Mean ± SD, n=6): 0.84 ± 0.28 h
t1/2 K10 (terminal elimination half-life) ([7]; Mean ± SD, n=6): 2.08 ± 0.26 h
AUC o-inf. ([7]; individual dogs A-F, 1 mg/kg): 271 ng/mL/h and 408 ng/mL/h and 117 ng/mL/h and 508 ng/mL/h and 145 ng/mL/h and 414 ng/mL/h
Cmax ([7]; individual dogs A-F, 1 mg/kg): 63.9 ng/mL and 127 ng/mL and 31 ng/mL and 108 ng/mL and 43 ng/mL and 89 ng/mL
F (absolute oral bioavailability) ([7]; individual dogs A-F, 1 mg/kg): 16% and 17% and 8% (2×) and 31% and 27%
Oral clearance ([7]; individual dogs A-F, 1 mg/kg): 137 L/h and 77 L/h and 236 L/h and 61 L/h and 230 L/h and 75 L/h
Tmax ([7]; individual dogs A-F, 1 mg/kg): 1.09 h and 0.51 h and 0.90 h and 1.07 h and 0.45 h and 0.99 h
t1/2 K10 (terminal elimination half-life) ([7]; individual dogs A-F, 1 mg/kg): 2.02 h and 1.83 h and 1.86 h and 2.40 h and 1.97 h and 2.42 h
apoptosis ([8]; 48 hour, 10 µM): ~ 25%
cells remaining viable ([8]; 48 hours, 20 µM): ~ 60%
caspase-3 activity in cell lysate vs vehicle-treated control cells (caspase-3 [9]): failed to significantly increase
plasma concentration after 6 hours of infusion ([10]; average LD 5.8 mg/kg and MD 2.3 mg/kg/hour, n=4): 10.7 ± 2.0 µM
plateau plasma concentration ([10]; following completion of the first 24 hours): ~ 18 µM

Reference: PMC3182491 (Investigational new drugs, 2010)
